Results: ChEMBL document CHEMBL4017535 (J Med Chem, 2017)

Legend:
[1] = target: Bromodomain-containing protein 7 (Homo sapiens, UniProt Q9NPI1); assay: Binding affinity to human BRD7 (L125 to R254 residues) expressed in mammalian expression system by BROMOscan assay
[2] = target: Bromodomain-containing protein 8 (Homo sapiens, UniProt Q9H0E9); assay: Binding affinity to human BRD8 (1) (S700 to F854 residues) expressed in mammalian expression system by BROMOscan assay
[3] = Apparent oral plasma clearance in human at 1 mg; type: ADME
Procedure, shortened: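 Clinical PK in subjects with cancer after a single 1 mg oral dose, n = 3. Apparent clearance was reported as PO CLp/F in L/hr.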

[4] = Fraction unbound in rat plasma at 1 uM after 4 hrs by LC-MS/MS method; type: ADME, cell-free
[5] = target: Peregrin (Homo sapiens, UniProt P55201); assay: Binding affinity to human BRPF1 (E627 to G740 residues) expressed in bacterial expression system by BROMOscan assay
[6] = Plasma clearance in iv dosed human; type: ADME, organism-based
[7] = target: E3 ubiquitin-protein ligase TRIM33 (Homo sapiens, UniProt Q9UPN9); assay: Binding affinity to human TRIM33 (PHD, Bromo) (D882 to A1087 residues) expressed in bacterial expression system by BROMOscan assay
Sequence of E3 ubiquitin-protein ligase TRIM33 (Q9UPN9 whole entry, the tested form may be a part): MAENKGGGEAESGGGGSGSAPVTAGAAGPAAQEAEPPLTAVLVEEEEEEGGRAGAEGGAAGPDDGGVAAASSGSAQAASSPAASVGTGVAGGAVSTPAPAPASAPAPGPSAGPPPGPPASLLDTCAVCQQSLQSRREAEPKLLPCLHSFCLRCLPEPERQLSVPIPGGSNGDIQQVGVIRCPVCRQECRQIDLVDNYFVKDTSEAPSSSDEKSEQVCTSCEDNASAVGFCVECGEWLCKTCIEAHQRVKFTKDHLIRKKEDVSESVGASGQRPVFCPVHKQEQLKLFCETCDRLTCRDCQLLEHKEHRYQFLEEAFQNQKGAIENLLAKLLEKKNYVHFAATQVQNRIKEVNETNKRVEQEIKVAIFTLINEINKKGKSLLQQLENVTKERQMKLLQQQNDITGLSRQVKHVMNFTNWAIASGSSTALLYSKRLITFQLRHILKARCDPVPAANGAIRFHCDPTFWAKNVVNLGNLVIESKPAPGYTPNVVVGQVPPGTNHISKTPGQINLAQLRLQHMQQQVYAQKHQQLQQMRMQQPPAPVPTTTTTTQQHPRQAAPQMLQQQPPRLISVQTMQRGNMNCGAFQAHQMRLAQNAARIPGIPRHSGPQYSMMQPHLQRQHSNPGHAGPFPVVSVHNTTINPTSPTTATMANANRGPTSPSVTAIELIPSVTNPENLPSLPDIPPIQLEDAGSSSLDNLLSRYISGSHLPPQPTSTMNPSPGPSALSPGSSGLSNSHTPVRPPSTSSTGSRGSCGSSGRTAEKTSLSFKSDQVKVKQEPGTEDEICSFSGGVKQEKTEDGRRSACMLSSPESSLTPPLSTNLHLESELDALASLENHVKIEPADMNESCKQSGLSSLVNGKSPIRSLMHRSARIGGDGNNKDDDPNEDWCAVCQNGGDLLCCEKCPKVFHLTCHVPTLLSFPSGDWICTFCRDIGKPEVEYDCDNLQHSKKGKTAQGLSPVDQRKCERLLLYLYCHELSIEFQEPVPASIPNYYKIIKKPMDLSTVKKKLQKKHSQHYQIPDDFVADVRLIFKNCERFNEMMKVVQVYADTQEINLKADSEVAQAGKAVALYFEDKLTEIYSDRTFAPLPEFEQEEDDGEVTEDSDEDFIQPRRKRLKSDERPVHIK

[8] = target: Bromodomain testis-specific protein (Homo sapiens, UniProt Q58F21); assay: Binding affinity to BRDT BD1 to BD2 (N21 to P380 residues) (unknown origin)
[9] = Half life in mouse at 10 mg/kg, po; type: ADME, organism-based; details: in vivo
[10] = target: Bromodomain adjacent to zinc finger domain protein 2A (Homo sapiens, UniProt Q9UIF9); assay: Binding affinity to human BAZ2A (M1792 to L1905 residues) expressed in bacterial expression system by BROMOscan assay
[11] = target: Bromodomain-containing protein 9 (Homo sapiens, UniProt Q9H8M2); assay: Binding affinity to human BRD9 (R130 to V259 residues) expressed in bacterial expression system by BROMOscan assay
[12] = target: Translocator protein (Rattus norvegicus) (UniProt P16257); assay: Displacement of [3H]PK-11195 from peripheral benzodiazepine receptor in rat heart at 10 uM
[13] = target: Bromodomain and WD repeat-containing protein 1 (Homo sapiens, UniProt Q9NSI6); assay: Binding affinity to human WDR9(2) (A1310 to E1430 residues) expressed in bacterial expression system by BROMOscan assay
Sequence of Bromodomain and WD repeat-containing protein 1 (Q9NSI6 whole entry, the tested form may be a part): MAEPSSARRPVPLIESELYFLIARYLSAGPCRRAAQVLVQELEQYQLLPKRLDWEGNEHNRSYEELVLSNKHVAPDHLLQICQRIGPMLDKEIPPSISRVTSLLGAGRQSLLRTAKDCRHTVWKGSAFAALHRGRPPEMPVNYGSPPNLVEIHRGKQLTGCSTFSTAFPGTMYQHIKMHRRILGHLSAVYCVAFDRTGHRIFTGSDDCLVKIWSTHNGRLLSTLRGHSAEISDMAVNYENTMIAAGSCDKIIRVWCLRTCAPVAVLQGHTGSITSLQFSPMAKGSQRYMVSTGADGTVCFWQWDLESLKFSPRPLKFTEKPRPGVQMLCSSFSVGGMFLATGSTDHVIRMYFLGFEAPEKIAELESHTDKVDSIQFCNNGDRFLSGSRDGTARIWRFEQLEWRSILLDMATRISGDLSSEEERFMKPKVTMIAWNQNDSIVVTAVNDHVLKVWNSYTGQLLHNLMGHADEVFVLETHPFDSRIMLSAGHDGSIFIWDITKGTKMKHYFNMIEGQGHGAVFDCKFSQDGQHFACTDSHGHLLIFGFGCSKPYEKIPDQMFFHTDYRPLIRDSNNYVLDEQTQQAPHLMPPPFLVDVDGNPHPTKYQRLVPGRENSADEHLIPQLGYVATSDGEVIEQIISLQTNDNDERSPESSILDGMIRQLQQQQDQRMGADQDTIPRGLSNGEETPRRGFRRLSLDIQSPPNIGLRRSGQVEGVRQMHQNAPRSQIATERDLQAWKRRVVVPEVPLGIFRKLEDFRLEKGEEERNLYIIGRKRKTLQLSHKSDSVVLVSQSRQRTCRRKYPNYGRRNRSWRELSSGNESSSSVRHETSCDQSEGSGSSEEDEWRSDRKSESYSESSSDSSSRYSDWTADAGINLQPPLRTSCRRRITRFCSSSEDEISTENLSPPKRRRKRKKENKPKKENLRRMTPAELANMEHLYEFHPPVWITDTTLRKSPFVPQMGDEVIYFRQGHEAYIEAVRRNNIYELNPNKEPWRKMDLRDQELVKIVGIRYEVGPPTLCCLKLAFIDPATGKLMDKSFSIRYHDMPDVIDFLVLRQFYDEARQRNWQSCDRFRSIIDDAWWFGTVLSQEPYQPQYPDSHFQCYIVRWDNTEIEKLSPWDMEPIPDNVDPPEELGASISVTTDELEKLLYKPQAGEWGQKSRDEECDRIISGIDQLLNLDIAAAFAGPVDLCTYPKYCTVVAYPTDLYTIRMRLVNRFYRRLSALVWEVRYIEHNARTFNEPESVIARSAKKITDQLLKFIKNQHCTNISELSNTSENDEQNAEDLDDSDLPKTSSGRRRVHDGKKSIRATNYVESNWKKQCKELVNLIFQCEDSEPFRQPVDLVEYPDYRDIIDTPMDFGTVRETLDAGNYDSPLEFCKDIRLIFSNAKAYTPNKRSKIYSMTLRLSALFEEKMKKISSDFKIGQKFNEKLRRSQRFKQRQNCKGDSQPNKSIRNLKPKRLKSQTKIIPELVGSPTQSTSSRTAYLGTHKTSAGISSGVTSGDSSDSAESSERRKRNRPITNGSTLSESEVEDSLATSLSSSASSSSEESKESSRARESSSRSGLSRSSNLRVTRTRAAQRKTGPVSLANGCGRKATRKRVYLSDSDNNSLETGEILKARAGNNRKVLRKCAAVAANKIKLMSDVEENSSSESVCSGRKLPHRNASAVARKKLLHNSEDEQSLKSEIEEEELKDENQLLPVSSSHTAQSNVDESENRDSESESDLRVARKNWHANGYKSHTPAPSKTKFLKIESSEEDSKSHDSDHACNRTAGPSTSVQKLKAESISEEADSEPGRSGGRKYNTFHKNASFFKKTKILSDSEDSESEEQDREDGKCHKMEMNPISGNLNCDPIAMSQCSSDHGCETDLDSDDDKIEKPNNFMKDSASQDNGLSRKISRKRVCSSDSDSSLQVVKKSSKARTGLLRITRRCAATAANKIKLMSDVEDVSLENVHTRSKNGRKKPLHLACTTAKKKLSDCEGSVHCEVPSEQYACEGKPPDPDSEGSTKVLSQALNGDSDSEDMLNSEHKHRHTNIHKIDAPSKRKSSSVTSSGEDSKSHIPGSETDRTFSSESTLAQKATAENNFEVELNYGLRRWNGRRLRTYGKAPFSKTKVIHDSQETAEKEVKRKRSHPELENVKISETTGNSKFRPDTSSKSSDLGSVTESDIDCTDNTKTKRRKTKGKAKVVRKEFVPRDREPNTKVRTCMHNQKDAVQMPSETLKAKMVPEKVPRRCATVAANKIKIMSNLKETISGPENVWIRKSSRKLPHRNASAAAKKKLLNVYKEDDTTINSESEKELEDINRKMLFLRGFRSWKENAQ

[14] = target: Bromodomain-containing protein 4 (Homo sapiens, UniProt O60885); assay: Binding affinity to human N-terminal His6-tagged BRD4 BD1-BD2 (K57 to K550 residues) after 1 hr using alexa-647 conjugated probe by TR-FRET assay
[15] = Half life in rat at 1 mg/kg, po; type: ADME, organism-based; details: in vivo
[16] = Intrinsic clearance in human hepatocytes; type: ADME, cell-based, Hepatocyte; details: read-out: CLH (converted)
[17] = Oral bioavailability in rat at 1 mg/kg; type: ADME, organism-based; details: in vivo
Procedure, shortened: (§1)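 In rats, 1 mg/kg was given by both IV and PO routes. IV clearance is unbound (Cl_p,u, L/hr/kg). FaFg is taken as F/(1-Clp/Qh), using rat Qh 3.8 L/hr/kg. Unbound plasma fraction was determined in rat plasma.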

[18] = test system: Mus musculus; assay: Inhibition of LPS-induced IL-6 release in po dosed CD-1 mouse serum administered for 1 hr followed by LPS challenge measured after 2 hrs by immunoassay; type: functional, organism-based
Procedure, shortened: (§2)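 Compound given orally to mice, followed by an LPS challenge. Plasma IL-6 and plasma compound concentration were both measured 2 hours after LPS. Inhibition was related to dose and to plasma concentration at the time of cytokine measurement. Values are mean ± SE, n=5 per group.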

[19] = test system: Rattus norvegicus; assay: Plasma unbound clearance in rat at 1 mg/kg, iv; type: ADME, organism-based; details: in vivo; procedure, shortened: as §1
[20] = test system: Mus musculus; assay: Inhibition of LPS-induced IL-6 release in po dosed CD-1 mouse serum assessed as plasma concentration required to show 50% inhibition administered for 1 hr followed by LPS challenge measured after 2 hrs by immunoassay; type: functional, organism-based; procedure, shortened: as §2
[21] = test system: MX1; assay: Antiproliferative activity against human MX1 cells after 72 hrs by Cell Titer Glo assay; type: functional, cell-based; details: MX1, 72 h
[22] = target: Bromodomain-containing protein 3 (Homo sapiens, UniProt Q15059); assay: Binding affinity to BRD3 BD1 to BD2 (P24 to A416 residues) (unknown origin)
[23] = test system: Rattus norvegicus; assay: Oral absorption in rat at 1 mg/kg; type: ADME, organism-based; details: in vivo
Procedure, shortened: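 Oral absorption is expressed as FaFg, calculated as F/(1-Clp/Qh). Liver blood flow (Qh) was 5.2 L/hr/kg for mouse and 3.8 L/hr/kg for rat. Mouse dosing was 3 mg/kg IV and 10 mg/kg PO; rat dosing was 1 mg/kg IV and PO.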

[24] = target: Bromodomain adjacent to zinc finger domain protein 2B (Homo sapiens, UniProt Q9UIF8); assay: Binding affinity to human BAZ2B (S2054 to S2168 residues) expressed in bacterial expression system by BROMOscan assay
[25] = target: Histone acetyltransferase KAT2B (Homo sapiens, UniProt Q92831); assay: Binding affinity to human PCAF (G715 to D831 residues) expressed in mammalian expression system by BROMOscan assay
[26] = Intrinsic clearance in mouse hepatocytes; type: ADME, cell-based, Hepatocyte; details: read-out: CLH (converted)
[27] = test system: Kasumi 1; assay: Antitumor activity against gamma-irradiated human Kasumi-1 cells xenografted in NOD.SCID mouse assessed as tumor growth inhibition at 1 mg/kg, po qd for 25 days relative to control; type: functional; details: Kasumi 1, light or radiation study, 600 h, read-out: TGI
Procedure, shortened: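 Kasumi-1 AML xenograft in mice, with tumor growth inhibition (TGI) as the read-out. For the test agent, dosing was oral, once daily at 1 mg/kg for 25 days, with tolerability tracked as body-weight loss. For 5-azacitidine, dosing was IV, Q7d, at 8 mg/kg.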

[28] = target: Chromatin remodeling regulator CECR2 (Homo sapiens, UniProt Q9BXF3); assay: Binding affinity to human CECR2 (P423 to D543 residues) expressed in bacterial expression system by BROMOscan assay
[29] = Half life in po dosed dog; type: ADME, organism-based, Canis lupus familiaris; details: in vivo
[30] = Plasma clearance in iv dosed dog; type: ADME, organism-based, Canis lupus familiaris
[31] = target: Adenosine receptor A2a (Homo sapiens) (UniProt P29274); details: HEK293, 10 uM
Sequence of Adenosine receptor A2a (Homo sapiens) (P29274 whole entry, looked up, the tested form may be a part): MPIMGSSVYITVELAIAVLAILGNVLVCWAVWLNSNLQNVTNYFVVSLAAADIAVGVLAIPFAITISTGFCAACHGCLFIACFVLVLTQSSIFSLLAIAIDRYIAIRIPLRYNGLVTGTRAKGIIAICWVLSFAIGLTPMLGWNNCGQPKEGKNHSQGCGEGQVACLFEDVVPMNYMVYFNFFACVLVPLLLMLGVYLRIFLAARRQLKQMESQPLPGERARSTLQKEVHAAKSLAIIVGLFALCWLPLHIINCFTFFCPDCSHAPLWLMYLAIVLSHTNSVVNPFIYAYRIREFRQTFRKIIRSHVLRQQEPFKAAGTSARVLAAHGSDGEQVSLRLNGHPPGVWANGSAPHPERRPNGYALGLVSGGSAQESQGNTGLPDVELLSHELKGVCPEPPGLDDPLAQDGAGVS

[32] = target: Transcription initiation factor TFIID subunit 1-like (Homo sapiens, UniProt Q8IZX4); assay: Binding affinity to human TAF1L (2) (Q1523 to D1654 residues) expressed in bacterial expression system by BROMOscan assay
[33] = Oral bioavailability in monkey; type: ADME, organism-based, Macaca mulatta; details: rhesus monkey, in vivo
[34] = Intrinsic clearance in mouse liver microsomes; type: ADME, microsome; details: read-out: CLH (converted)
[35] = Intrinsic clearance in rat hepatocytes; type: ADME, cell-based, Hepatocyte; details: read-out: CLH (converted)
[36] = Plasma clearance in iv dosed monkey; type: ADME, organism-based, Macaca mulatta; details: rhesus monkey
[37] = target: Transcription intermediary factor 1-alpha (Homo sapiens, UniProt O15164); assay: Binding affinity to human TRIM24 (PHD, Bromo) (P790 to P977 residues) expressed in bacterial expression system by BROMOscan assay
[38] = Intrinsic clearance in monkey liver microsomes; type: ADME, Macaca mulatta, microsome; details: rhesus monkey, read-out: CLH (converted)

Sequence of Bromodomain-containing protein 8 (Q9H0E9 whole entry, the tested form may be a part): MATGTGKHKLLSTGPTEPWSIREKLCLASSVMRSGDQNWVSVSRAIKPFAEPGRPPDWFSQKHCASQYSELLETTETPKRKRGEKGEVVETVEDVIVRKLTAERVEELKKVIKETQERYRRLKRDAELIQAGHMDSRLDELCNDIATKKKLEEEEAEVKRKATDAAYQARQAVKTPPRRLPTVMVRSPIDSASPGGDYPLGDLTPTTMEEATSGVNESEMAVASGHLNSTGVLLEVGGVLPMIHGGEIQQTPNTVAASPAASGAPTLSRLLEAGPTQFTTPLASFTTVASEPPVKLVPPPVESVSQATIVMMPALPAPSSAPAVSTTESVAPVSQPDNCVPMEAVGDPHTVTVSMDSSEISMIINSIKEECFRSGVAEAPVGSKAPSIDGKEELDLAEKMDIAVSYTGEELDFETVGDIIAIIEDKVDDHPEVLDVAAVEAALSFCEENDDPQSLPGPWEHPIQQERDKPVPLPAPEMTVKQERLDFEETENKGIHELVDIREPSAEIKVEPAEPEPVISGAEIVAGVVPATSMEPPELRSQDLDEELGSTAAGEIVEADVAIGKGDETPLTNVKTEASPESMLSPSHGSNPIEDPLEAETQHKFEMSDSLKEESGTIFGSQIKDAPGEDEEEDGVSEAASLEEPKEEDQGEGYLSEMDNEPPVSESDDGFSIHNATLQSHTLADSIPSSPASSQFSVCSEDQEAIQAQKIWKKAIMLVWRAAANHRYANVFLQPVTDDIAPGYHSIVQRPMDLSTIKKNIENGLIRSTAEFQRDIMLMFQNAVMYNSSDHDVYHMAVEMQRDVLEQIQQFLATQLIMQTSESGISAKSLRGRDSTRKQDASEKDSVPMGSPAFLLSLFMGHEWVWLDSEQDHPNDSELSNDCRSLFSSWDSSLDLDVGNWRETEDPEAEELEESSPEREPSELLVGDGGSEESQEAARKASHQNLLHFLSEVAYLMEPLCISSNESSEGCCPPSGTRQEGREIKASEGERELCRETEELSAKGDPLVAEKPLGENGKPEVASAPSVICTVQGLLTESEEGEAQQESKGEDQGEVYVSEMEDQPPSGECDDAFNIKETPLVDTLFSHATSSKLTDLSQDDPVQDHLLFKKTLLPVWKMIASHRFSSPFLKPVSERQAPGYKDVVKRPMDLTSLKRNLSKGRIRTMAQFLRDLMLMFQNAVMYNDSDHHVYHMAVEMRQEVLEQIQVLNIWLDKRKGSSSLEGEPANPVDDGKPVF

Molecule CCS(=O)(=O)Nc1ccc(Oc2ccc(F)cc2F)c(-c2cn(C)c(=O)c3[nH]ccc23)c1 [MIVEBRESIB] has a Kd [1] of over 1000 nM, a Kd [2] of over 1000 nM and a CL/F [3] of 83.8 mL/min. For the same molecule, the fraction unbound at 4 h, 1 µM [4] was 0.023, the Kd [5] was over 1000 nM and the clearance [6] was 2.33 mL/min/kg. It also gave a Kd [7] of over 1000 nM, a Ki [8] of 2.2 nM and a half-life [9] of 2.7 h. For the same molecule, the Kd [10] was over 1000 nM, the Kd [11] was over 1000 nM and the inhibition [12] was 86%. It also gave a Kd [13] of over 1000 nM, a Ki [14] of 1.5 nM and a half-life [15] of 2.6 h. For the same molecule, the CLint scaled [16] was 14.5 mL/min/kg, the bioavailability [17] was 65% and the inhibition [18] was “Dose-dependent effect”. The clearance [19] was 450 mL/min/kg, the Cp [20] was 0.03 to 0.1 µM and the EC50 [21] was 13 nM. The Ki [22] was 12.2 nM, the FaFg [23] was 0.77 and the Kd [24] was over 1000 nM. It also gave a Kd [25] of over 1000 nM, a CLint scaled [26] of 58.3 mL/min/kg and an inhibition in vivo at 1 mg/kg [27] of 99%. The Kd [28] was over 1000 nM, the half-life [29] was 5.8 h and the clearance [30] was 3.17 mL/min/kg. It also gave an inhibition [31] of 87%, a Kd [32] of over 1000 nM and a bioavailability [33] of 33%. The CLint scaled [34] was 138 mL/min/kg, the CLint scaled [35] was 66.7 mL/min/kg and the clearance [36] was 5.5 mL/min/kg. It also gave a Kd [37] of over 1000 nM and a CLint scaled [38] of 38.3 mL/min/kg.
